Laboratory results from ChEMBL document CHEMBL5376013, “Design, synthesis and biological evaluation of novel morpholinopyrimidine-5-carbonitrile derivatives as dual PI3K/mTOR inhibitors” (RSC Med Chem, 2024).

What was measured:
Type in all cases: functional
Conditions in all cases: read-out: GI
[1] = test system: CCRF-CEM; test: Antitumor activity against human CCRF-CEM cells assessed as growth inhibition at 10 uM relative to control
Procedure, shortened: (§1)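 After drug addition, plates were incubated 48 h at 37 °C under 5% CO2. Adherent cells were fixed with cold TCA (10% final, 60 min, 4 °C) and suspension cells with 16% final TCA. Staining used 0.4% SRB in 1% acetic acid, solubilized in 10 mM trizma, read at A515. Percent growth was calculated from time-zero, control and treated absorbances.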

[2] = test system: K562; test: Antitumor activity against human K562 cells assessed as growth inhibition at 10 uM relative to control; procedure, shortened: as §1
[3] = test system: MOLT-4; test: Antitumor activity against human MOLT-4 cells assessed as growth inhibition at 10 uM relative to control; procedure, shortened: as §1
[4] = test system: RPMI-8226; test: Antitumor activity against human RPMI-8226 cells assessed as growth inhibition at 10 uM relative to control; procedure, shortened: as §1
[5] = test system: SR; test: Antitumor activity against human SR cells assessed as growth inhibition at 10 uM relative to control
Procedure, shortened: (§2)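 Drug exposure 48 h at 37 °C, 5% CO2. Adherent cells fixed with cold TCA (10% final), suspension cells with TCA (16% final). Stained with 0.4% SRB in 1% acetic acid, dissolved in 10 mM Tris, A515. Growth relative to time-zero and untreated control.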

[6] = test system: A549; test: Antitumor activity against human A549 cells assessed as growth inhibition at 10 uM relative to control; procedure, shortened: as §1
[7] = test system: HOP-62; test: Antitumor activity against human HOP-62 cells assessed as growth inhibition at 10 uM relative to control; procedure, shortened: as §1
[8] = test system: HOP-92; test: Antitumor activity against human HOP-92 cells assessed as growth inhibition at 10 uM relative to control; procedure, shortened: as §1
[9] = test system: NCI-H226; test: Antitumor activity against human NCI-H226 cells assessed as growth inhibition at 10 uM relative to control; procedure, shortened: as §1
[10] = test system: NCI-H23; test: Antitumor activity against human NCI-H23 cells assessed as growth inhibition at 10 uM relative to control; procedure, shortened: as §1
[11] = test system: NCI-H522; test: Antitumor activity against human NCI-H522 cells assessed as growth inhibition at 10 uM relative to control; procedure, shortened: as §1
[12] = test system: COLO 205; test: Antitumor activity against human COLO 205 cells assessed as growth inhibition at 10 uM relative to control; procedure, shortened: as §1
[13] = test system: HCT-116; test: Antitumor activity against human HCT-116 cells assessed as growth inhibition at 10 uM relative to control; procedure, shortened: as §1
[14] = test system: HCT-15; test: Antitumor activity against human HCT-15 cells assessed as growth inhibition at 10 uM relative to control; procedure, shortened: as §1
[15] = test system: HT-29; test: Antitumor activity against human HT-29 cells assessed as growth inhibition at 10 uM relative to control; procedure, shortened: as §1
[16] = test system: KM12; test: Antitumor activity against human KM12 cells assessed as growth inhibition at 10 uM relative to control; procedure, shortened: as §1
[17] = test system: SW-620; test: Antitumor activity against human SW-620 cells assessed as growth inhibition at 10 uM relative to control; procedure, shortened: as §2
[18] = test system: SF-268; test: Antitumor activity against human SF-268 cells assessed as growth inhibition at 10 uM relative to control; procedure, shortened: as §1
[19] = test system: SF-539; test: Antitumor activity against human SF-539 cells assessed as growth inhibition at 10 uM relative to control; procedure, shortened: as §1
[20] = test system: SNB-19; test: Antitumor activity against human SNB-19 cells assessed as growth inhibition at 10 uM relative to control; procedure, shortened: as §2
[21] = test system: SNB-75; test: Antitumor activity against human SNB-75 cells assessed as growth inhibition at 10 uM relative to control; procedure, shortened: as §2
[22] = test system: U-251; test: Antitumor activity against human U-251 cells assessed as growth inhibition at 10 uM relative to control; procedure, shortened: as §2
[23] = test system: LOX IMVI; test: Antitumor activity against human LOX IMVI cells assessed as growth inhibition at 10 uM relative to control; procedure, shortened: as §1
[24] = test system: Malme-3M; test: Antitumor activity against human Malme-3M cells assessed as growth inhibition at 10 uM relative to control; procedure, shortened: as §1
[25] = test system: SK-MEL-2; test: Antitumor activity against human SK-MEL-2 cells assessed as growth inhibition at 10 uM relative to control; procedure, shortened: as §1
[26] = test system: SK-MEL-28; test: Antitumor activity against human SK-MEL-28 cells assessed as growth inhibition at 10 uM relative to control; procedure, shortened: as §2
[27] = test system: SK-MEL-5; test: Antitumor activity against human SK-MEL-5 cells assessed as growth inhibition at 10 uM relative to control; procedure, shortened: as §2
[28] = test system: UACC-257; test: Antitumor activity against human UACC-257 cells assessed as growth inhibition at 10 uM relative to control; procedure, shortened: as §2
[29] = test system: UACC-62; test: Antitumor activity against human UACC-62 cells assessed as growth inhibition at 10 uM relative to control; procedure, shortened: as §2
[30] = test system: OVCAR-3; test: Antitumor activity against human OVCAR-3 cells assessed as growth inhibition at 10 uM relative to control; procedure, shortened: as §1
[31] = test system: OVCAR-4; test: Antitumor activity against human OVCAR-4 cells assessed as growth inhibition at 10 uM relative to control; procedure, shortened: as §1
[32] = test system: NCI/ADR-RES; test: Antitumor activity against human NCI-ADR-RES cells assessed as growth inhibition at 10 uM relative to control; procedure, shortened: as §1
[33] = test system: SK-OV-3; test: Antitumor activity against human SK-OV-3 cells assessed as growth inhibition at 10 uM relative to control; procedure, shortened: as §2
[34] = test system: 786-0; test: Antitumor activity against human 786-0 cells assessed as growth inhibition at 10 uM relative to control; procedure, shortened: as §1
[35] = test system: ACHN; test: Antitumor activity against human ACHN cells assessed as growth inhibition at 10 uM relative to control; procedure, shortened: as §1
[36] = test system: CAKI-1; test: Antitumor activity against human CAKI-1 cells assessed as growth inhibition at 10 uM relative to control; procedure, shortened: as §1
[37] = test system: RXF 393; test: Antitumor activity against human RXF 393 cells assessed as growth inhibition at 10 uM relative to control; procedure, shortened: as §1
[38] = test system: SN12C; test: Antitumor activity against human SN12C cells assessed as growth inhibition at 10 uM relative to control; procedure, shortened: as §2
[39] = test system: UO-31; test: Antitumor activity against human UO-31 cells assessed as growth inhibition at 10 uM relative to control; procedure, shortened: as §2
[40] = test system: PC-3; test: Antitumor activity against human PC-3 cells assessed as growth inhibition at 10 uM relative to control; procedure, shortened: as §1
[41] = test system: DU-145; test: Antitumor activity against human DU-145 cells assessed as growth inhibition at 10 uM relative to control; procedure, shortened: as §1
[42] = test system: MCF7; test: Antitumor activity against human MCF7 cells assessed as growth inhibition at 10 uM relative to control; procedure, shortened: as §1
[43] = test system: MDA-MB-231; test: Antitumor activity against human MDA-MB-231 cells assessed as growth inhibition at 10 uM relative to control; procedure, shortened: as §1
[44] = test system: BT-549; test: Antitumor activity against human BT-549 cells assessed as growth inhibition at 10 uM relative to control; procedure, shortened: as §1
[45] = test system: T47D; test: Antitumor activity against human T47D cells assessed as growth inhibition at 10 uM relative to control; procedure, shortened: as §2
[46] = test system: MDA-MB-468; test: Antitumor activity against human MDA-MB-468 cells assessed as growth inhibition at 10 uM relative to control; procedure, shortened: as §1

Compound: N#Cc1c(-c2ccc(Cl)cc2)nc(N/N=C/c2cccc(Cl)c2)nc1N1CCOCC1
- inhibition of growth at 10 µM [1]: 27.5%
- inhibition of growth at 10 µM [2]: 64.9%
- inhibition of growth at 10 µM [3]: 46.7%
- inhibition of growth at 10 µM [4]: 35%
- inhibition of growth at 10 µM [5]: 91.3%
- inhibition of growth at 10 µM [6]: 18.1%
- inhibition of growth at 10 µM [7]: < 1%
- inhibition of growth at 10 µM [8]: 10.7%
- inhibition of growth at 10 µM [9]: 10.7%
- inhibition of growth at 10 µM [10]: < 1%
- inhibition of growth at 10 µM [11]: < 1%
- inhibition of growth at 10 µM [12]: 39%
- inhibition of growth at 10 µM [13]: 29.2%
- inhibition of growth at 10 µM [14]: 64.6%
- inhibition of growth at 10 µM [15]: 59.6%
- inhibition of growth at 10 µM [16]: < 1%
- inhibition of growth at 10 µM [17]: 46.7%
- inhibition of growth at 10 µM [18]: < 1%
- inhibition of growth at 10 µM [19]: 20.9%
- inhibition of growth at 10 µM [20]: < 1%
- inhibition of growth at 10 µM [21]: 19.9%
- inhibition of growth at 10 µM [22]: < 1%
- inhibition of growth at 10 µM [23]: 14.5%
- inhibition of growth at 10 µM [24]: < 1%
- inhibition of growth at 10 µM [25]: < 1%
- inhibition of growth at 10 µM [26]: < 1%
- inhibition of growth at 10 µM [27]: < 1%
- inhibition of growth at 10 µM [28]: 28.4%
- inhibition of growth at 10 µM [29]: < 1%
- inhibition of growth at 10 µM [30]: 12.6%
- inhibition of growth at 10 µM [31]: < 1%
- inhibition of growth at 10 µM [32]: 10.8%
- inhibition of growth at 10 µM [33]: < 1%
- inhibition of growth at 10 µM [34]: 29.9%
- inhibition of growth at 10 µM [35]: 25.7%
- inhibition of growth at 10 µM [36]: 20.8%
- inhibition of growth at 10 µM [37]: < 1%
- inhibition of growth at 10 µM [38]: < 1%
- inhibition of growth at 10 µM [39]: 46.5%
- inhibition of growth at 10 µM [40]: 26.5%
- inhibition of growth at 10 µM [41]: 24%
- inhibition of growth at 10 µM [42]: < 14.1%
- inhibition of growth at 10 µM [43]: < 1%
- inhibition of growth at 10 µM [44]: < 1%
- inhibition of growth at 10 µM [45]: 23.4%
- inhibition of growth at 10 µM [46]: 14.9%

Compound: N#Cc1c(-c2ccc(Cl)cc2)nc(N/N=C2/C(=O)Nc3ccc(Br)cc32)nc1N1CCOCC1
- inhibition of growth at 10 µM [1]: < 1%
- inhibition of growth at 10 µM [2]: < 1%
- inhibition of growth at 10 µM [3]: < 1%
- inhibition of growth at 10 µM [4]: < 1%
- inhibition of growth at 10 µM [5]: < 1%
- inhibition of growth at 10 µM [6]: < 1%
- inhibition of growth at 10 µM [7]: < 1%
- inhibition of growth at 10 µM [8]: < 1%
- inhibition of growth at 10 µM [9]: < 1%
- inhibition of growth at 10 µM [10]: 11.9%
- inhibition of growth at 10 µM [11]: < 1%
- inhibition of growth at 10 µM [12]: 1%
- inhibition of growth at 10 µM [13]: 16.8%
- inhibition of growth at 10 µM [14]: 1%
- inhibition of growth at 10 µM [15]: < 1%
- inhibition of growth at 10 µM [16]: < 1%
- inhibition of growth at 10 µM [17]: < 1%
- inhibition of growth at 10 µM [18]: < 1%
- inhibition of growth at 10 µM [19]: < 1%
- inhibition of growth at 10 µM [20]: < 1%
- inhibition of growth at 10 µM [21]: < 1%
- inhibition of growth at 10 µM [22]: 33.6%
- inhibition of growth at 10 µM [23]: 14.6%
- inhibition of growth at 10 µM [24]: < 1%
- inhibition of growth at 10 µM [25]: < 1%
- inhibition of growth at 10 µM [26]: < 1%
- inhibition of growth at 10 µM [27]: < 1%
- inhibition of growth at 10 µM [28]: < 1%
- inhibition of growth at 10 µM [29]: < 1%
- inhibition of growth at 10 µM [30]: < 1%
- inhibition of growth at 10 µM [31]: < 1%
- inhibition of growth at 10 µM [32]: < 1%
- inhibition of growth at 10 µM [33]: < 1%
- inhibition of growth at 10 µM [34]: < 1%
- inhibition of growth at 10 µM [35]: < 1%
- inhibition of growth at 10 µM [36]: < 1%
- inhibition of growth at 10 µM [37]: < 1%
- inhibition of growth at 10 µM [38]: < 1%
- inhibition of growth at 10 µM [39]: 28.7%
- inhibition of growth at 10 µM [40]: < 1%
- inhibition of growth at 10 µM [41]: < 1%
- inhibition of growth at 10 µM [42]: 1%
- inhibition of growth at 10 µM [43]: 14.2%
- inhibition of growth at 10 µM [44]: < 1%
- inhibition of growth at 10 µM [45]: < 1%
- inhibition of growth at 10 µM [46]: < 1%
